*: point of attachment. Fmoc = O=C(OCC1c2ccccc2-c2ccccc21)*
Assays:
[1] = soft Fmoc-WWRR-NH2 based hydrogels; cited from earlier work
[2] = Gelation by inverted tube test / minimum gelation concentration; assay type: physicochemical; conditions: 1 w/v% of sequence + 1 w/v% H-FQFQFK-NH2 in PBS
Outline: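 Gels formed by adding PBS to the peptide acetate salt in a tube, then repeated vortexing (1 min) and sonication (5 min), and resting overnight at room temperature before assessment.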

[3] = Rheology, shear recovery experiment; assay type: physicochemical; conditions: 2 w/v% P4 biogel, shear strain 50%, 1 Hz, 25 °C
Outline: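 Hydrogel (350 μL) loaded on a 25 mm plate and rested 5 min. G′ and G′′ were recorded for 60 s at 1 Hz and 1% strain, then strain was raised to 50% for 30 s. The cycle was repeated 4 times under a 1 N normal force at 25 °C, in threefold.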

| Gelation behavior of co-formulation with parent peptide (inverted tube test) [2] | Substance | further results |
| --- | --- | --- |
|  | Fmoc-WWRR-NH2 | Storage modulus G′ of reported hydrogel [1]: ~100 Pa |
| self-supporting hydrogels | H-RRWWQFQFK-NH2 [P5, H-RRWWQFQFK-NH2] |  |
|  | H-RWRWQFQFK-NH2 [P4, H-RWRWQFQFK-NH2] | tan δ at increased shear strain [3]: 0.6 |
| self-supporting hydrogels | H-WRWRFQFQFK-NH2 [P2, H-WRWRFQFQFK-NH2] |  |
